The results in this text go back to ChEMBL document CHEMBL4033781 (J Med Chem, 2018).

Structures are written as SMILES. Calls of active or inactive are those of the source. The rule behind the calls is not given here.

In series [1] the test system is Rattus norvegicus. As to the kind of experiment: Inhibition of rat sperm movement at 20 mg/kg administered via oral gavage for 3 days by SYTO staining based microscopic method relative to control. It is filed as functional. The note with it: 72 h. A digest of the protocol: (§1)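 Male rats were dosed daily by oral gavage, either at 5, 10 or 20 mg/kg for 3 days, or at 5 mg/kg for 3, 6, 9 or 12 days. Animals were then sacrificed and cauda epididymal sperm collected. Total and progressive motility were measured by CASA and compared with untreated controls. Values are mean ± SEM of three experiments.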

Series [2] deals with Na+/K+ ATPase alpha-3/beta-1 (Rattus norvegicus, UniProt P06687+P07340). Nature of the series: Inhibition of recombinant rat Na+/K+-ATPase alpha3/beta1 expressed in baculovirus infected insect Sf9 cell membranes using [gamma-32P]ATP as substrate preincubated for 20 mins followed by substrate addition measured after 30 mins by liquid scintillation counting. The essentials: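 Rat α/β1 isoforms were expressed in baculovirus-infected Sf9 cells (72 h, 27 °C), washed in 10 mM imidazole-HCl pH 7.5 with 1 mM EGTA, and homogenised. Homogenates were assayed in 120 mM NaCl, 30 mM KCl, 3 mM MgCl₂, 0.2 mM EGTA and 30 mM Tris-HCl pH 7.4. Reactions were started with 2 mM γ[³²P]-ATP (final) and run 30 min at 37 °C. Released ³²Pi was extracted as phosphomolybdate into isobutanol and scintillation counted. IC50 came from single-site dose–response fits.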

Series [3] concerns the target Na+/K+ ATPase alpha-1/beta-1 (Rattus norvegicus, UniProt P06685+P07340). Nature of the series: Inhibition of recombinant rat Na+/K+-ATPase alpha1/beta1 expressed in baculovirus infected insect Sf9 cell membranes using [gamma-32P]ATP as substrate preincubated for 20 mins followed by substrate addition measured after 30 mins by liquid scintillation counting. The essentials: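 Rat α/β1 isoforms were expressed in baculovirus-infected Sf9 cells (72 h, 27 °C), washed in 10 mM imidazole-HCl pH 7.5 with 1 mM EGTA, and homogenised. Homogenates were assayed in 120 mM NaCl, 30 mM KCl, 3 mM MgCl₂, 0.2 mM EGTA and 30 mM Tris-HCl pH 7.4. Reactions were started with 2 mM γ[³²P]-ATP (final) and run 30 min at 37 °C. Released ³²Pi was extracted as phosphomolybdate into isobutanol and scintillation counted. Activity was taken as the 1 mM ouabain-sensitive fraction. IC50 came from single-site dose–response fits.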

Series [4] relates to Rattus norvegicus. As to the kind of experiment: Inhibition of rat sperm progressive motility at 5 mg/kg administered daily via oral gavage for 3 days by SYTO staining based microscopic method. It is filed as functional, organism-based. A digest of the protocol: as §1
In another series the test system is MCF7. Nature of the series: Antiproliferative activity against human MCF7 cells up to 100 uM after 72 hrs by AlamarBlue assay. It is filed as cell-based. Conditions: mcf7, 72 h. In general terms: Resazurin is reduced to fluorescent resorufin, in cell work by metabolically active cells.
Series [5] is described as follows: Apparent permeability from basolateral side to apical side in human Caco2 cells at 1 uM after 60 mins by HPLC-MS analysis. Conditions: caco-2, 1 h. It is filed as ADME, cell-based. For orientation: Caco-2 cells form a polarised layer with tight junctions and transporters.
Series [6] in a line: Apparent permeability from basolateral side to apical side in human Caco2 cells assessed as drug recovery at 1 uM after 60 mins by HPLC-MS analysis. It is filed as ADME, cell-based. Conditions: caco-2, 1 h.
Series [7] can be described thus: Metabolic stability in monkey liver S9 fraction assessed as parent compound remaining at 1 uM after 60 mins relative to control. It is filed as ADME, tissue-based, Macaca mulatta. The note with it: rhesus monkey, s9, 1 h.
Series [8] has as its system Liver. As to the kind of experiment: Metabolic stability in dog liver S9 fraction assessed as parent compound remaining at 1 uM after 60 mins relative to control. It is filed as ADME, tissue-based, Canis lupus familiaris. The note with it: s9, 1 h.
The test system of series [9] is Rattus norvegicus. As to the kind of experiment: Inhibition of rat sperm progressive motility at 5 mg/kg administered daily via oral gavage for 6 to 12 days by SYTO staining based microscopic method relative to control. It is filed as functional. The essentials:
as §1

Series [10] concerns the target Voltage-gated inwardly rectifying potassium channel KCNH2 (Homo sapiens, UniProt Q12809). Nature of the series: Displacement of Tracer Red from human ERG expressed in cell membranes up to 60 uM by fluorescence polarization assay. The essentials:
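Competitive fluorescence polarization displacement of a fluorescently tagged hERG ligand used membranes from cells stably expressing hERG. Compounds were tested up to 60 μM.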
(In general: In fluorescence polarisation assays a small probe gives low polarisation when free and higher when bound to something large.)

The subject of series [11] is Rattus norvegicus. Nature of the series: Inhibition of rat sperm total motility at 5 mg/kg administered daily via oral gavage for 3 days by SYTO staining based microscopic method. It is filed as functional, organism-based. A digest of the protocol:
as §1

The test system of series [12] is Liver. Nature of the series: Metabolic stability in human liver S9 fraction assessed as parent compound remaining at 1 uM after 60 mins relative to control. The note with it: s9, 1 h. It is filed as ADME, tissue-based.
In series [13] the test system is Liver. As to the kind of experiment: Metabolic stability in mouse liver S9 fraction assessed as parent compound remaining at 1 uM after 60 mins relative to control. It is filed as ADME, tissue-based. The note with it: s9, 1 h.
Series [14] can be described thus: Apparent permeability from apical side to basolateral side in human Caco2 cells at 1 uM after 60 mins by HPLC-MS analysis. It is filed as ADME, cell-based. Conditions: caco-2, 1 h. A digest of the protocol: (§2)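 Caco-2 monolayers were grown on Transwell filters, with test compound at 1 × 10^-6 M. Apical-to-basolateral flux was run at 37 °C with shaking, at pH 6.5 apical and pH 7.4 basolateral. Donor was sampled over 0–60 min and receiver at 60 min. Compound was quantified by full-scan HPLC-MS. Apparent permeability and percent recovery were derived from two determinations.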

The subject of series [15] is Rattus norvegicus. Nature of the series: Inhibition of rat sperm total motility at 5 mg/kg administered daily via oral gavage for 6 to 12 days by SYTO staining based microscopic method relative to control. It is filed as functional. The essentials:
as §1

Series [16] deals with Liver. Nature of the series: Metabolic stability in rat liver S9 fraction assessed as parent compound remaining at 1 uM after 60 mins relative to control. It is filed as ADME, tissue-based. Conditions: s9, 1 h.
Series [17] in a line: Apparent permeability from apical side to basolateral side in human Caco2 cells assessed as drug recovery at 1 uM after 60 mins by HPLC-MS analysis. It is filed as ADME, cell-based. Conditions: caco-2, 1 h. A digest of the protocol: as §2

Sequence of Voltage-gated inwardly rectifying potassium channel KCNH2 (Q12809 whole entry): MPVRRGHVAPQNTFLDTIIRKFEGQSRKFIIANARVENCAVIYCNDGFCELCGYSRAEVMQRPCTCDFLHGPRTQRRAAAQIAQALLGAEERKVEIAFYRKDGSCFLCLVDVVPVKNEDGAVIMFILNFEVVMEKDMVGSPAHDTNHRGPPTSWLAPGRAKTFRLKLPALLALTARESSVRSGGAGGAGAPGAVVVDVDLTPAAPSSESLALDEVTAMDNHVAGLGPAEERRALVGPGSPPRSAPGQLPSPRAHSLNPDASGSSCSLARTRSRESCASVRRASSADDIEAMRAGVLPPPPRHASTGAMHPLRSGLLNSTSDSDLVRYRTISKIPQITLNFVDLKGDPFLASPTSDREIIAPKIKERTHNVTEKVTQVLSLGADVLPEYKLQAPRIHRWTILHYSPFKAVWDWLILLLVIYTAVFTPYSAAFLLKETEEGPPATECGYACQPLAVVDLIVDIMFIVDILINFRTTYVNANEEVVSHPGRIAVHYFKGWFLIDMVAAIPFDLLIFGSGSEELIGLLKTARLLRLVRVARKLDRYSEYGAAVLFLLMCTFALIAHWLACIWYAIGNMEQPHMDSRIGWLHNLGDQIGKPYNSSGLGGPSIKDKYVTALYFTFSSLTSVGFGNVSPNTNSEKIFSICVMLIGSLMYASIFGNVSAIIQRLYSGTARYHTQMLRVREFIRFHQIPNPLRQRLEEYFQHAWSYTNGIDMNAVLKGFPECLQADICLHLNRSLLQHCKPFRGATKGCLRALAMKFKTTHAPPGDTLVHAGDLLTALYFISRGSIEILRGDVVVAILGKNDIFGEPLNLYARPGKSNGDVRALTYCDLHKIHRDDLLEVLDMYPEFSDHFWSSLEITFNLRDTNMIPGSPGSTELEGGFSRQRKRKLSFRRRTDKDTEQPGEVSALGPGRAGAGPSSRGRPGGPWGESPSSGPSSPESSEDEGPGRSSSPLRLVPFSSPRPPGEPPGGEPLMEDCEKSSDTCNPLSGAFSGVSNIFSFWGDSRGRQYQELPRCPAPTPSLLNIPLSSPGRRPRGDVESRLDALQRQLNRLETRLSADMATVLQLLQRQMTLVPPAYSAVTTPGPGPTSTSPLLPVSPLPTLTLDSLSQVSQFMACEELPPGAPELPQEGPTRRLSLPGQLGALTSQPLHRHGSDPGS

For orientation: inhibition in vivo means the percentage by which the read-out fell short of the control. By IC50 is commonly meant the concentration at which inhibition is half-maximal. In general, Papp refers to the rate of passage across a membrane or cell layer, normalised by area and donor concentration. As for `C[C@]12C[C@@H](O)[C@H]3[C@@H](CC[C@]4(O)C[C@@H](O)C[C@@H](O)[C@]34CO)[C@@]1(O)CC[C@@H]2c1cn(Cc2ccccc2)nn1`, testing at 20 mg/kg in the series on Rattus norvegicus [1] gave an inhibition in vivo of 50%. In addition, the IC50 in series [2] and in series [3] was above 100 µM each time. The inhibition result in the series with Rattus norvegicus [4] and in the series on Rattus norvegicus [11] was “Active” in each case. Further, the Activity result in the series on MCF7 is reported as “Non-Toxic”. For the same compound, the Papp in [5] is listed as 0.3 ×10⁻⁶ cm/s; in series [14] it was below 0.2 ×10⁻⁶ cm/s. Also, the Drug recovery in series [6] is on record as 98%; in [17], 94%. Moreover, the Stability is reported as 89% in series [7]; 99% with Liver [8]; 107% with Liver [12]; 76% in the series on Liver [13]; 95% in the series with Liver [16]. In addition, the inhibition in vivo at 5 mg/kg in the series with Rattus norvegicus [9] was 50%; in the series with Rattus norvegicus [15], 40%. For the same compound, in [10], the “inhibition (INH)” value is reported as “Not Active”.
